Experimental data collected from several papers.
Each line is one published result; the experiments were not run side by side.
gag-pol reverse transcriptase: Gag-Pol polyprotein, reverse transcriptase (gag-pol, Human immunodeficiency virus 1, UniProt P03366)
gyrA: DNA gyrase subunit A (gyrA, Escherichia coli K-12, UniProt P0AES4)

Compound | target | observed | action | technique | pH | IC50 [nM]
Cc1cc(C)cc(S(=O)(=O)c2c(C(=O)NCCCCNS(=O)(=O)c3cccc(F)c3)[nH]c3ccc(Cl)cc23)c1 | gag-pol reverse transcriptase | enzyme activity | inhibitor | ELISA | – | 150
N#Cc1ccc(Nc2nc(N)cc(Oc3c(F)cc(-c4ccccc4F)cc3F)n2)cc1 | gag-pol reverse transcriptase | enzyme activity | inhibitor | – | – | 40
CC(C)Oc1c(NC(=O)c2ccc(NC(=O)[C@H](CC(N)=O)NC(=O)c3ccc(C#Cc4ccc(C#N)cc4)cc3)cc2)ccc(C(=O)Nc2ccc(C(=O)O)cc2)c1O | gyrA | enzyme activity | inhibitor | – | – | 500
COc1cc(C[C@H]2C(=O)OC[C@@H]2Cc2ccc(OC)c(OC)c2)ccc1O | cGMP-dependent 3',5'-cyclic phosphodiesterase (PDE2A, Homo sapiens, UniProt O00408) | enzyme activity | inhibitor | – | – | > 20000
CCOCc1nc(O)c(-c2nnc(Cc3ccc(Cl)cn3)o2)c(O)c1-c1c(OC)cccc1OC | Alpha-2A adrenergic receptor (ADRA2A, Homo sapiens, UniProt P08913) | ligand displacement | – | radioligand | – | > 30000
CNC(=O)c1ccccc1Nc1cc(Nc2cc(C)c(C3CCN(CCCCCCNC(=O)COc4cccc5c4C(=O)N(C4CCC(=O)NC4=O)C5=O)CC3)cc2OC(C)C)ncc1C(F)(F)F (stereo not drawn) | Protein-tyrosine kinase 2-beta (PTK2B, Homo sapiens, UniProt Q14289) | enzyme activity | inhibitor | – | – | 296
Cc1ccc(S(=O)(=O)NCCCCCNC(=O)c2[nH]c3ccc(Cl)cc3c2S(=O)(=O)c2cc(C)cc(C)c2)cc1 | gag-pol reverse transcriptase | enzyme activity | inhibitor | ELISA | – | 130
CC(C)Oc1c(NC(=O)c2ccc(NC(=O)[C@H](CC(N)=O)NC(=O)c3ccc(NC(=O)c4ccc5c(c4)COC5=O)cc3)cc2)ccc(C(=O)Nc2ccc(C(=O)O)cc2)c1O | gyrA | enzyme activity | inhibitor | – | – | 1400
N#Cc1ccc(Nc2nc(N)cc(Oc3c(F)cc(-c4ccc(C#N)cc4)cc3F)n2)cc1 | gag-pol reverse transcriptase | enzyme activity | inhibitor | – | – | 20
N#C/C(=C\c1cccn1S(=O)(=O)c1ccccc1)S(=O)(=O)c1ccccc1 | Protein phosphatase methylesterase 1 (Homo sapiens, UniProt Q9Y570) | enzyme activity | inhibitor | – | – | > 20000
N#Cc1ccc(Nc2nc(N)cc(Oc3c(F)cc(-c4cccc(F)c4)cc3F)n2)cc1 | gag-pol reverse transcriptase | enzyme activity | inhibitor | – | – | 70
Cc1cc(C)cc(S(=O)(=O)c2c(C(=O)NCCCNS(=O)(=O)c3ccc(Cl)cc3)[nH]c3ccc(Cl)cc23)c1 | gag-pol reverse transcriptase | enzyme activity | inhibitor | ELISA | – | 78
CCCC(CCC)C(=O)O | Aldo-keto reductase family 1 member A1 (AKR1A1, Homo sapiens, UniProt P14550) | enzyme activity | inhibitor | absorbance | pH 6.2 | 53200
CC(C)Oc1c(NC(=O)c2ccc(NC(=O)[C@H](CC(N)=O)NC(=O)c3ccc(NC(=O)c4ccc(C#N)cc4)cc3)cc2)ccc(C(=O)Nc2ccncc2)c1O | gyrA | enzyme activity | inhibitor | – | – | 900
Cc1cc(C)cc(S(=O)(=O)c2c(C(=O)NCCCCCNS(=O)(=O)c3ccc(F)cc3)[nH]c3ccc(Cl)cc23)c1 | gag-pol reverse transcriptase | enzyme activity | inhibitor | ELISA | – | 150
CC(C)Oc1c(NC(=O)c2ccc(NC(=O)[C@H](CC(N)=O)NC(=O)c3ccc(NC(=O)c4cccc([N+](=O)[O-])c4)cc3)cc2)ccc(C(=O)Nc2ccc(C(=O)O)cc2)c1O | gyrA | enzyme activity | inhibitor | – | – | 2200
Cc1cc(C)cc(S(=O)(=O)c2c(C(=O)NCCCCCNS(=O)(=O)c3ccc(Br)cc3)[nH]c3ccc(Cl)cc23)c1 | gag-pol reverse transcriptase | enzyme activity | inhibitor | ELISA | – | 130
CCOC(=O)N1CCC(CN(Cc2ccc(Cl)cc2)Cc2ccc([N+](=O)[O-])s2)C1 (stereo not drawn) | Oxysterols receptor LXR-alpha (NR1H3, Homo sapiens, UniProt Q13133) | ligand displacement | – | radioligand | – | 13000
